Test results: ChEMBL document CHEMBL4033788, “Novel Ligustrazine-Based Analogs of Piperlongumine Potently Suppress Proliferation and Metastasis of Colorectal Cancer Cells in Vitro and in Vivo” (J Med Chem, 2018)
The source made the active and inactive calls. The calls are words filed in the database; no cut-off is given here.

What was measured:
[1] = system: HCT-116; assay: Inhibition of TGF-beta1-induced decrease in expression levels of E-cadherin protein in human HCT116 cells at 50 nM after 48 hrs by Western blot analysis; assay type: functional, cell-based
How it was run: (§1)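 HCT-116 cells treated with or without TGF-β1 (10 ng/mL) for 48 h, with or without test agent. Lysates (20 μg/lane) run on 7.5% SDS-PAGE and transferred to PVDF. Probed for p-Akt (Ser473), Akt, p-GSK-3β (S9), GSK-3β, E-cadherin, MMP-9 and β-actin, detected by ECL. Densitometry relative to β-actin or total protein. Three independent experiments.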

[2] = system: HCT-116; assay: Antiproliferative activity against human HCT116 cells at 8 uM pretreated with GSH for 1 hr measured after 72 hrs by MTT assay; assay type: functional, cell-based
How it was run: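 HCT-116 cells pretreated with or without GSH (10 mM) for 1 h, washed, then treated for 72 h. Viability measured by MTT and inhibitory rates calculated. Mean ± SD of three independent experiments.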

[3] = system: HCT-116; assay: Inhibition of TGF-beta1-induced increase in expression levels of vimentin protein in human HCT116 cells at 50 nM after 48 hrs by Western blot analysis; assay type: functional, cell-based
How it was run: (§2)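 HCT-116 cells (1 × 10^6/well, plated overnight) were exposed to TGF-β1 (10 ng/mL) for 48 h, with or without test compound; vehicle was 0.1% DMSO. Lysates (20 μg/lane) were run on 7.5% SDS-PAGE and blotted to PVDF, with primary antibody overnight at 4 °C and HRP/ECL detection. Band densities were normalised to β-actin across three independent experiments.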

[4] = system: U-87 MG; assay: Antiproliferative activity against human U87MG cells after 72 hrs in presence of ligustrazine by MTT assay; assay type: functional, cell-based, U-87MG ATCC
How it was run: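 Cells grown in RPMI 1640 with 10% FBS in 96-well plates overnight, then exposed to test agents in triplicate for 72 h. MTT (5 mg/mL stock) added for the last 4 h, formazan dissolved in DMSO, absorbance read at 570 nm. Inhibition = (1 − OD treated/OD control) × 100%.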

[5] = system: HCT-116; assay: Inhibition of IL-1beta-mediated adhesion of human rhodamine 123-labeled HCT116 cells to HUVEC at 50 nM after 1 hr by fluoresence assay; assay type: functional, cell-based
How it was run: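 HUVEC monolayers pretreated with or without IL-1β (1 ng/mL) for 4 h, then washed. Rhodamine 123-labeled HCT-116 cells added with vehicle or test agent (2, 10, 50 nM) at 37 °C for 1 h. Non-adherent cells washed off; percent adhered cells determined by fluorescence microscopy. Three separate experiments.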

[6] = target: RAC-alpha serine/threonine-protein kinase (Homo sapiens) (UniProt P31749); assay: Inhibition of TGF-beta1-induced AKT phosphorylation in human HCT116 cells at 50 nM after 48 hrs by Western blot analysis; assay type: cell-based; how it was run: as §1
Sequence of RAC-alpha serine/threonine-protein kinase (Homo sapiens) (P31749 whole entry): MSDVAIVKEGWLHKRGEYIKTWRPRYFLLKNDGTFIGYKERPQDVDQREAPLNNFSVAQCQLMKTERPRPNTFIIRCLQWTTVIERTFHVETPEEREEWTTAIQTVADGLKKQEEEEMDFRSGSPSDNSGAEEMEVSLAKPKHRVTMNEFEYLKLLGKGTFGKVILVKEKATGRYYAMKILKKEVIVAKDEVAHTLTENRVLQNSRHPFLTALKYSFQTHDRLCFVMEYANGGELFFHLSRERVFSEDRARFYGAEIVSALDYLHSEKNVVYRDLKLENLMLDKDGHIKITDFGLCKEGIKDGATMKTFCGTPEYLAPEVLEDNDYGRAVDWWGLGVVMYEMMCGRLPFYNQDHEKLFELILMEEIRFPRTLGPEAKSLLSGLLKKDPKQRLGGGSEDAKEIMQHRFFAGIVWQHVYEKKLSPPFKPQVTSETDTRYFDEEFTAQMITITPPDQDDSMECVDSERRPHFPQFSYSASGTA

[7] = target: Glycogen synthase kinase-3 beta (Homo sapiens) (UniProt P49841); assay: Inhibition of TGF-beta1-induced GSK-3beta phosphorylation in human HCT116 cells at 50 nM after 48 hrs by Western blot analysis; assay type: cell-based; how it was run: as §1
Sequence of Glycogen synthase kinase-3 beta (Homo sapiens) (P49841 whole entry, looked up): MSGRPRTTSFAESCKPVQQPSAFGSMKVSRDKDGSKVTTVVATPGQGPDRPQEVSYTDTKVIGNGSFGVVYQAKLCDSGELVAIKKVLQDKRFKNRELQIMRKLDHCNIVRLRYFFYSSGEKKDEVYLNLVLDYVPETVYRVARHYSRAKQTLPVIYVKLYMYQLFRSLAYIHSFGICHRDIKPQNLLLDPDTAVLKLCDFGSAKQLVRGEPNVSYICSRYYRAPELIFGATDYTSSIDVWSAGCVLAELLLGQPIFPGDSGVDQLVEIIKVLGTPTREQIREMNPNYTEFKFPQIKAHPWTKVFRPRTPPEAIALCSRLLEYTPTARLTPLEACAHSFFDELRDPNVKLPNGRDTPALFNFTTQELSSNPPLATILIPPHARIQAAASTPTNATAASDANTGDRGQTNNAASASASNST

[8] = system: HCT-116; assay: Antiinvasive activity in human HCT116 cells assessed as inhibition of TGF-beta1-induced cell invasion at 50 nM after 48 hrs by crystal violet staining-based assay; assay type: functional
How it was run: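 Transwell invasion. HCT-116 cells (2.5 × 10^5/well) seeded on matrigel-coated chambers, with TGF-β1 (10 ng/mL) and test agents (2, 10, 50 nM) in the lower chamber for 48 h. Invaded cells stained with crystal violet and counted. Three independent experiments.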

[9] = Induction of ROS accumulation in human CCD-841 cells at 1 to 10 uM up to 3 hrs by DCFH-DA staining-based fluorescence spectrometric analysis; assay type: cell-based; details: ccd-841, 3 h
How it was run: (§3)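 HCT-116 and CCD-841 cells treated in triplicate at 1, 5 and 10 μM for 1, 2 and 3 h. Intracellular ROS stained with DCFH-DA and fluorescence read on a microplate reader. Values expressed relative to DMSO control, from three separate experiments.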

[10] = system: HCT-116; assay: Inhibition of TGF-beta1-induced increase in expression levels of snail protein in human HCT116 cells after 48 hrs by Western blot analysis; assay type: functional, cell-based; how it was run: as §2
[11] = system: Mus musculus; assay: Nephrotoxicity in BALB/c nude mouse xenografted with human HCT116 cells at 2.5 to 5 mg/kg, ip administered for 21 consecutive days; assay type: toxicity, organism-based; details: in vivo
How it was run: (§4)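 Male BALB/c nude mice (3−5 weeks) inoculated sc with 1 × 10^7 HCT-116 cells; at tumour volume about 75 mm3 randomized (n = 8 per group) and dosed ip daily at 2.5 or 5 mg/kg for 21 consecutive days. Body weights monitored; liver, kidney, lung and heart inspected for size and morphology at sacrifice.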

[12] = Acute toxicity in ICR mouse assessed as survival rate at 150 mg/kg, ip administered for 14 days relative to control; assay type: organism-based; details: in vivo
[13] = system: HCT-116; assay: Inhibition of TGF-beta1-induced increase in expression levels of vimentin protein in human HCT116 cells after 48 hrs by Western blot analysis; assay type: functional, cell-based; how it was run: as §2
[14] = system: HCT-116; assay: Induction of ROS accumulation in human HCT116 cells up to 3 hrs in presence of GSH by DCFH-DA staining-based fluorescence microscopic analysis; assay type: functional, cell-based
[15] = Thiol reactivity in DMSO assessed as addition reaction at C8 position at 5 mg up to 8 hrs in presence of 3.0 equiv methyl thioglycolate by 1H NMR analysis
[16] = target: RAC-alpha serine/threonine-protein kinase (Homo sapiens) (UniProt P31749); assay: Inhibition of TGF-beta1-induced AKT phosphorylation in human HCT116 cells after 48 hrs by Western blot analysis; assay type: cell-based; how it was run: as §1
[17] = system: HCT-116; assay: Antiproliferative activity against human HCT116 cells at […] pretreated with GSH for 1 hr measured after 72 hrs by MTT assay relative to control; assay type: functional
[18] = system: Mus musculus; assay: Hepatotoxicity in BALB/c nude mouse xenografted with human HCT116 cells at 2.5 to 5 mg/kg, ip administered for 21 consecutive days; assay type: toxicity, organism-based; details: in vivo; how it was run: as §4
[19] = system: HCT-116; assay: Antimetastatic activity against human HCT116 cells xenografted in BALB/c nude mouse model assessed as reduction in lung metastatic tumor at 2 to 4 mg/kg, ip administered thrice a week for 6 consecutive weeks by H and E staining-based assay; assay type: functional, organism-based
How it was run: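 BALB/c nude mice received HCT-116 cells into the tail vein, then were randomized and dosed intraperitoneally (1, 2 or 4 mg/kg) three times weekly. Body weight recorded weekly. Lungs sectioned (4 μm), H&E stained, and nodule number and area scored blinded in three sections per mouse. Nodule counts n = 4–6 per group.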

[20] = system: HCT-116; assay: Induction of ROS accumulation in human HCT116 cells up to 3 hrs in presence of GSH by DCFH-DA staining-based fluorescence spectrometric analysis; assay type: functional, cell-based
[21] = Acute toxicity in ICR mouse assessed as survival rate at 100 mg/kg, ip administered for 14 days relative to control; assay type: organism-based; details: in vivo
[22] = Acute toxicity in ICR mouse assessed as survival rate at 50 mg/kg, ip administered for 14 days relative to control; assay type: organism-based; details: in vivo
[23] = Stability of compound in stimulated gastric fluid at 1 uM after 4 hrs by LC-MS/MS analysis
[24] = system: HCT-116; assay: Induction of ROS accumulation in human HCT116 cells at 1 to 10 uM up to 3 hrs by DCFH-DA staining-based fluorescence spectrometric analysis; assay type: functional, cell-based; how it was run: as §3

## COc1cc(/C=C/C(=O)N2CCC=CC2=O)cc(OC)c1OC [PIPLARTINE]
[1]
  inhibition: Active
[2]
  Activity: inactive
[3]
  inhibition: Active
[4]
  IC50: 16.1 µM
[5]
  inhibition: Active
[6]
  inhibition: Active
[7]
  inhibition: Active
[8]
  Activity: Active

## Cc1nc(C)c(/C=C/C(=O)N2CCC=C(Cl)C2=O)nc1C
[9]
  Activity: Non-Toxic
[10]
  inhibition: Dose-dependent effect
[11]
  Activity: Non-Toxic
[12]
  survival at 336 h: 40%
[13]
  inhibition: Dose-dependent effect
[14]
  Activity: inactive
[15]
  Drug metabolism: Metabolite not detected
[16]
  inhibition: Dose-dependent effect
[17]
  inhibition at […]: 36.1%
[18]
  Activity: Non-Toxic
[19]
  Activity: Active
[20]
  Activity: inactive
[21]
  survival at 336 h: 80%
[22]
  survival at 336 h: 100%
[23]
  Stability: Stable
[24]
  Activity: Active
